{"source": "paper PMC2949545", "about": "(Environment international, 2010)", "key": {"LacI gene [1]": {"test_system": "LacI gene", "experiment": "BigBlue lacI mutant and mutation frequency analysis, female liver", "type": "in vivo, F344 BigBlue rats", "outline": "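Female F344 BigBlue rats (lacI transgene), 4/group, got i.p. test compound, positive control or corn oil (5 ml/kg) weekly on PND 37, 44, 51, 58 and were killed on PND75. Genomic DNA from 50 mg central liver was lambda-packaged, infected into E. coli and plated in X-gal top agar overnight. Blue plaques were counted, with >100,000 pfu/animal. Mutant frequency = blue plaques/pfu, per 10^6 ± SE.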"}, "LacI gene [2]": {"test_system": "LacI gene", "experiment": "LacI gene sequencing, type of mutations", "type": "in vivo, F344 BigBlue rats", "details": "female liver"}, "[3]": {"experiment": "Body weight gain during the study period", "type": "in vivo, F344 BigBlue rats"}, "liver mRNA": {"test_system": "liver mRNA", "experiment": "Gene expression analysis of female liver RNA", "type": "in vivo, F344 BigBlue rats"}, "F344 BigBlue rats [4]": {"test_system": "F344 BigBlue rats", "experiment": "Histological analysis of spleen, lung and liver", "type": "in vivo", "details": "animal 1 – 4", "outline": "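In both genders, frozen tissue sampled at PND75 sacrifice (4 weekly i.p. doses, 4 rats/group) was cut into four-micron sections. Sections were stained with hematoxylin/eosin and examined by light microscopy for histological anomalies in each animal.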"}, "F344 BigBlue rats [5]": {"test_system": "F344 BigBlue rats", "experiment": "Organ weights normalized to body weight", "type": "in vivo", "details": "versus corn oil controls", "outline": "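Rats of both genders, 4/group, were given 4 weekly i.p. doses in corn oil and killed on PND75 by CO2 then cervical dislocation. Liver and other organs were excised and weighed, and weights were expressed as g per 100 g body weight. ANOVA used treatment, gender and their interaction.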"}, "Sprague Dawley rat": {"test_system": "Sprague Dawley rat", "details": "female Sprague Dawley rats; ref http://ntp.niehs.nih.gov/; cited from earlier work"}}, "note": "Where “and” joins values, the source holds several entries; their conditions need not be identical. Equal entries are not always repeated."}
{"compound": "Clc1ccc(-c2ccccc2)cc1", "note": "[PCB3, 4-chlorobiphenyl]", "values": [{"measurement": "significance of the increase in mutation frequency compared to control", "setting": "LacI gene [1]", "result": "neither PCB3 (p=0.429) nor 4′-OH-PCB3 (p=0.581) increased the mutation frequency significantly"}, {"measurement": "Mutants per 10^6 plaques (mutant frequency)", "setting": "LacI gene [1]; 4 weekly i.p. injections, sacrifice PND75", "result": 30.3, "unit": "per 10^6 plaques"}, {"measurement": "Mutation Frequency (MF) ± SE (corrected)", "setting": "LacI gene [1]; after sequencing", "result": "30.3 ± 17.9", "unit": "per 10^6 pfu"}, {"measurement": "Number of Mutations (corrected)", "setting": "LacI gene [1]; after sequencing, duplicates and non-mutants excluded", "result": 15}, {"measurement": "Deletions, % of total", "setting": "LacI gene [2]", "result": 7, "unit": "%"}, {"measurement": "Insertions, % of total", "setting": "LacI gene [2]", "result": 20, "unit": "%"}, {"measurement": "Total Mutations", "setting": "LacI gene [2]", "result": 15}, {"measurement": "Transitions, % of total", "setting": "LacI gene [2]", "result": 53, "unit": "%"}, {"measurement": "Transversions, % of total", "setting": "LacI gene [2]", "result": 20, "unit": "%"}, {"measurement": "Deletions, distinct mutations", "setting": "LacI gene [2]; number", "result": 1}, {"measurement": "Insertions, distinct mutations", "setting": "LacI gene [2]; number", "result": 3}, {"measurement": "Transitions, distinct mutations", "setting": "LacI gene [2]; number", "result": 8}, {"measurement": "Transversions, distinct mutations", "setting": "LacI gene [2]; number", "result": 3}, {"measurement": "Weight Gain (average ± StDev)", "setting": "[3]; Female, control 80.7 ± 7.42", "result": "79.6 ± 4.51", "unit": "gram"}, {"measurement": "Weight Gain (average ± StDev)", "setting": "[3]; Male, control 159.7 ± 7.63", "result": "146.1 ± 7.99", "unit": "gram"}, {"measurement": "effect on weight gain compared to control", "setting": "[3]; either gender", "result": "Neither PCB3 nor 4′-OH-PCB3 had a significant effect on weight gain in either gender"}, {"measurement": "number of unique genes significantly changed", "setting": "liver mRNA; p < 0.0001 and fold change > 5 versus corn oil control, pooled RNA", "result": 86}, {"measurement": "CYP mRNA in the liver", "setting": "liver mRNA; versus corn oil control", "result": "No CYP mRNA increase"}, {"measurement": "Jun expression change", "setting": "liver mRNA; versus corn oil control, up", "result": 55.9, "unit": "fold"}, {"measurement": "avpr1a (arginine vasopressin receptor 1A) expression change", "setting": "liver mRNA; versus corn oil control, up", "result": 7.3, "unit": "fold"}, {"measurement": "cfdp1 (craniofacial development protein 1) expression change", "setting": "liver mRNA; versus corn oil control, up", "result": 6.2, "unit": "fold"}, {"measurement": "cps1 (carbamoyl-phosphate synthetase 1) expression change", "setting": "liver mRNA; versus corn oil control, up", "result": 6.7, "unit": "fold"}, {"measurement": "hmox1 (heme oxygenase 1) expression change", "setting": "liver mRNA; versus corn oil control, up", "result": 5.8, "unit": "fold"}, {"measurement": "kdr (kinase insert domain protein receptor) expression change", "setting": "liver mRNA; versus corn oil control, up", "result": 5.5, "unit": "fold"}, {"measurement": "lrrc59 (leucine rich repeat containing 59) expression change", "setting": "liver mRNA; versus corn oil control, up", "result": 33.1, "unit": "fold"}, {"measurement": "mbd2 (Methyl-CpG-binding protein) expression change", "setting": "liver mRNA; versus corn oil control, up", "result": 6.9, "unit": "fold"}, {"measurement": "mrpl23 (mitochondrial ribosomal protein L23) expression change", "setting": "liver mRNA; versus corn oil control, up", "result": 223.3, "unit": "fold"}, {"measurement": "sult1b1 (sulfotransforase 1b1) expression change", "setting": "liver mRNA; versus corn oil control, up-regulated", "result": "~7", "unit": "fold"}, {"measurement": "Organ Pathology, LIVER", "setting": "F344 BigBlue rats [4]; Female", "result": "all female PCB3 livers had acidophilic bodies and two animals also showed patchy hepatocellular necrosis and 1 + 2: Scattered acidophilic bodies 3: Centrilobular acidophilic bodies and patchy hepatocellular necrosis. 4: Centrilobular acidophilic bodies and patchy hepatocellular necrosis."}, {"measurement": "Organ Pathology, LUNG", "setting": "F344 BigBlue rats [4]; Female", "result": "1: Focal acute inflammation 2: Minimal acute inflammation with areas of atelectasis 3: Minimal acute inflammation 4: Patchy bronchopneumonia with early ARDS. Perivascular lymphocytes increased."}, {"measurement": "Organ Pathology, SPLEEN", "setting": "F344 BigBlue rats [4]; Female", "result": "No abnormality"}, {"measurement": "Organ Pathology, SPLEEN", "setting": "F344 BigBlue rats [4]; Male", "result": "No abnormality"}, {"measurement": "impact on liver, lung and spleen weights", "setting": "F344 BigBlue rats [5]", "result": "no statistically significant impact"}]}
{"compound": "Clc1ccc(-c2cc(Cl)c(Cl)cc2Cl)cc1Cl", "note": "[PCB 118, 2,3′,4,4′,5-pentachloro-biphenyl]", "values": [{"measurement": "carcinogenicity in chronic carcinogenicity studies", "setting": "Sprague Dawley rat", "result": "clear evidence"}]}
{"compound": "Clc1ccc(-c2cc(Cl)c(Cl)c(Cl)c2)cc1Cl", "note": "[PCB 126, 3,3′,4,4′,5-pentachlorobiphenyl]", "values": [{"measurement": "carcinogenicity in chronic carcinogenicity studies", "setting": "Sprague Dawley rat", "result": "clear evidence"}]}
